In the library only some 3.3% were active in any assay of this set; here they are far more common.
M18AAP inhibitor: PfM18AAP enzyme inhibition; recombinant PfM18AAP, H-Glu-NHMec fluorogenic cleavage; inhibition, % at 7.35 µM; 1.2% of 290,000 active; AID 1822;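 active = inhibition above the campaign mean inhibition over all tested compounds plus 3 SD, cut at about 28% in these data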;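 note: 0% = plate median of test compound wells and 100% = 2 mM ZnCl2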
HTR2A ag: agonists of mouse serotonin 5-HT2A receptor (HTR2A) | CHO-K1 mHTR2A beta-arrestin complementation, luminescence; percent of 30 µM serotonin response | 0.66% of 360,000 active | activation, % at 7.6 µM | P35363;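 active = activation above a run cutoff, the mean activation of all tested compounds plus 3 SD, cut at about 14% in these data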;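 note: 0% = plate median of compound wells and 100% = 30 µM serotonin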
Arr AP2 block: human beta-arrestin and AP2 interaction inhibition. FITC-arrestin peptide / GST-AP2 beads, flow cytometry; AP2 beta2 appendage carries R879A mutation. inhibition, % at 10 µM. 0.31% of 340,000 active;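 active = inhibition above a set limit, near 3 SD of compounds lacking own fluorescence, cut at about 54% in these data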;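 note: plate controls were DMSO wells for no effect and 5 µM unlabelled arrestin peptide for full effect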
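Test system: GST-tagged AP2 beta2-adaptin appendage (R879A) on 4 µm glutathione beads; also added: fluorescein-tagged arrestin peptide at 50 nM final; timing: 12 min plus 1 h, RT; signal: flow cytometry, FL1 (488/535 nm); read-out: percent drop in bead-associated FITC signal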
Lipid droplet: hepatic lipid droplet formation modulation. AID 1656. inhibition, % at 6.5 µM. 0.4% of 240,000 active. AML12 mouse hepatocytes, oleate lipid droplets, BODIPY imaging;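 active = lipid droplet intensity inhibited by at least 50%, with more than 500 cells counted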
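Technique: fluorescence imaging, 20x objective, two fields per well / Assay system: AML12 hepatocytes (mouse) / Measure: % inhibition of lipid droplet signal / Doses: 6.5 µM single-point dosing / Incubation: overnight exposure / Reagent: 100 µM oleic acid challenge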
HGIII-sPLA2 inh: Inhibits HGIII-sPLA2 liposome hydrolysis, primary screen; Q9NZ20; QFRET BODIPY PC-A2 liposome hydrolysis, fluorescence; inhibition, % at 12.2 µM; 0.56% of 370,000 active;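 active = inhibition above mean plus 3 SD of compounds lying within the high and low control bounds, cut at about 19% in these data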;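 note: 0% = median of test compound wells and 100% = no enzyme DMSO wells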
NRP1-CendR mod: modulators of CendR peptide binding to human neuropilin-1 | FAM-RPARPAR peptide binding to NRP-1, fluorescence polarization | inhibition, % at 25 µM | 0.85% of 360,000 active;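 active = inhibition or corrected inhibition above about 18%, plus a signal ratio from 0.5 to 1.5, limit read from the data, passing the limit was not always enough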
Arr-AP2 CP1: blocks beta-arrestin peptide binding to human AP2; shares compounds with Arr AP2 block; 2% of 1,300 active; GST-AP2 beads, FITC arrestin peptide binding, flow cytometry; GST-fused beta2-adaptin appendage, R879A mutant; AID 504908; inhibition, % at 10 µM;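 active = inhibition above a set limit, roughly 3 SD of non-fluorescent compound noise, cut at about 38% in these data; inactive = inhibition at or below that limit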;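 note: loss of bead fluorescence from 50 nM FITC arrestin peptide bound to appendage; 0% = negative control wells and 100% = excess unlabelled arrestin peptide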
GST-FITC bead: disrupts GST binding to glutathione beads, arrestin-AP2 artifact; shares compounds with Arr AP2 block; GST-fluorescein binding to GSH beads, fluorescence, counter-screen; inhibition, % at 10 µM; 2% of 1,300 active;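 active = inhibition above 50%, about 3 SD of the inhibition seen with non-fluorescent compounds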;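 note: fluorescein maleimide labelled GST captured on 4 micron glutathione beads; higher means more loss of bead fluorescence from quenching or blocked binding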
An asterisk follows results filed as active; x = no result shown.

SMILES	M18AAP inhibitor	HTR2A ag	Arr AP2 block	Lipid droplet	HGIII-sPLA2 inh	NRP1-CendR mod	Arr-AP2 CP1	GST-FITC bead
O=C(O)CCC(=O)Nc1sc2c(c1C(=O)NCc1ccccc1)CCCC2	3	3	-12	0	-1	0	x	x
CC(C)(C)c1ccc(CC(=O)N2CCC2(C)C(=O)NCCC#N)cc1 (stereo not given)	x	8	x	x	7	13	x	x
Cc1c(N(C(=O)c2cnccn2)C2(C(=O)NC3CCCC3)CCCCC2)c(=O)n(-c2ccccc2)n1C	0	0	56*	13	6	0	2	-9
C=CCNC(=S)NNC(=O)c1cccc(Br)c1	12	0	4	-3	9	13	x	x
O=c1c2c3c(sc2nc(NCCO)n1CCc1ccccc1)CCCCC3	23	-1	-9	-6	9	-17	x	x
Cc1nc2ccc(S(=O)(=O)NCC(=O)NCc3ccccc3Cl)cc2s1	x	x	x	x	-7	x	x	x
C=CCn1c(Cc2cccs2)nnc1SCC(=O)Nc1ccc(C)cc1	x	x	x	x	-4	x	x	x
COc1ccccc1CN1CC(C(=O)NCc2cc(F)cc(C(F)(F)F)c2)CCC1=O (stereo not given)	-6	2	-1	-2	-2	2	6	0
CCOc1ccccc1CNC(=O)CCCn1ncn2c(cc3occc32)c1=O	8	3	64*	-5	2	5	9	1
O=C(c1[nH]c(C(F)(F)F)nc1-c1ccccc1)N1CCN(c2ncccc2C(F)(F)F)CC1	x	4	x	x	-11	0	x	x
COc1ccccc1C(=O)NC(=S)Nc1ccccc1N1CCCC1	6	-3	27	20	6	-2	x	x
CCNC(=O)C1CCCN(C(=O)c2cccc(OC(F)(F)F)c2)CC1 (stereo not given)	x	4	x	x	-1	5	x	x
CC(C)c1nnc(NC(=O)Cc2ccccc2[N+](=O)[O-])s1	-9	5	58*	-2	-14	-3	-6	4
CC(OC(=O)C1CSC2(C)CCC(=O)N12)C(=O)Nc1ccc(F)cc1 (stereo not given)	x	0	-3	x	-1	-8	-12	-9
CCOC(=O)[C@@]12CCC3=C1N(CCC3)C(=O)[C@H](CC(=O)NCC1CCCCC1)C2	x	x	x	x	9	x	x	x
CC1CCN(c2ccc(C(=O)O)cc2NS(=O)(=O)c2ccc(F)cc2)CC1	x	x	x	x	-9	x	x	x
CC(C)Cn1c(N)c(C(=O)COC(=O)c2ccc(O)cc2O)c(=O)n(C)c1=O	x	-3	-6	x	-26	-17	5	-6
Cc1ccc([C@H]2C[C@H](n3cc(C4CC4)nn3)[C@@H](O)CN2C(=O)c2cccs2)cc1	x	-5	x	x	3	-10	x	x
CCOC(=O)c1cocc1C(=O)O	x	1	10	x	-6	-1	x	x
O=C(NNc1nc2c(F)cc(F)cc2s1)C1COc2ccccc2O1 (stereo not given)	0	-3	-10	-7	4	0	x	x
CCOc1ccc(-n2c(SCC(=O)c3ccc4ccccc4c3)nnc2-c2ccco2)cc1	x	x	x	x	-12	x	x	x
CCOc1ccc(Cc2noc3c2C(=O)CC(C)(C)C3)cc1OCC	0	5	57*	-8	-3	0	9	-4
CCN(CC)c1ccc(Nc2nc(N3CCOCC3)c3ccccc3n2)cc1	-2	-5	59*	-37	10	7	13	11
CC1Cc2ccccc2N1C(=O)C(C)n1cc(C(F)(F)F)cc(Cl)c1=O (stereo not given)	x	6	69*	x	4	2	-8	-8
CC(C)Oc1ccc(S(=O)(=O)N2CCOCC2)cc1NC(=O)C1=NN(c2ccccc2)C(=O)CC1	x	-8	-2	x	3	-2	x	x
SMILES	M18AAP inhibitor	HTR2A ag	Arr AP2 block	Lipid droplet	HGIII-sPLA2 inh	NRP1-CendR mod	Arr-AP2 CP1	GST-FITC bead
COC(=O)[C@]12C[C@H](CC(=O)NCC34CC5CC(CC(C5)C3)C4)C(=O)N(Cc3cccc4ccccc34)C1=C[C@H](C(C)C)O[C@@H]2C1CC1	x	x	x	x	8	x	x	x
CCCCC(=O)N1CCN(C(=O)c2ccc3nc(C)n(C4CCCC4)c3c2)CC1	x	x	x	x	13	x	x	x
CCC(C(=O)Nc1ccc2c(c1)OCCO2)n1c(=O)[nH]c2ccccc2c1=O (stereo not given)	-5	5	21	7	-1	-2	-3	-2
CC1CC(C)CN(C(=O)COC(=O)c2ccc(Cl)nc2)C1 (stereo not given)	x	-2	52	x	1	-5	x	x
COc1ccc(OC)c(C2C(C(=O)c3cccs3)=C(O)C(=O)N2c2cc(C)on2)c1 (stereo not given)	-3	0	-8	-1	-4	-1	x	x
COc1ccc(C(C)NC(=O)C2CCN(CCOc3ccc(Cl)cc3Cl)CC2)cc1OC (stereo not given)	x	-4	x	x	x	-4	x	x
Cc1cc(C)c(S(=O)(=O)N2CCN(C(=O)C(C)Cn3cncn3)CC2)c(C)c1 (stereo not given)	0	1	2	-6	7	-1	x	x
CC(C)COc1ccc(C(=O)NC(=S)Nc2ccc(CN3CCOCC3)cc2)cc1	-9	2	103*	19	3	10	13	36
O=C(Nc1ccccc1)c1ccc(-c2ccc(F)cc2)s1	0	2	55*	-5	-8	6	10	-8
COC(=O)[C@]12C[C@H](CC(=O)N3CCCCC3)C(=O)N(CCC3=CCCCC3)C1=C[C@H](COCc1ccccc1)O[C@@H]2C	x	x	x	x	-11	x	x	x
C#CCNC(=O)C[C@@H]1C(=O)N(CCc2ccc(Cl)cc2)C2=CCCCC[C@]21C(=O)OC	x	x	x	x	-7	x	x	x
c1ccn2cc(-c3ccc4c(c3)OCCO4)nc2c1	-6	0	58*	-14	-4	0	-5	-4
COc1ccc(/C=C/S(=O)(=O)NCC(C)C)c(CNC(=O)OC(C)(C)C)c1	x	x	x	x	9	x	x	x
Cn1c(N)c(C(=O)COC(=O)c2ccc(Br)o2)c(=O)n(C)c1=O	-5	9	13	x	2	7	1	0
CN(C)c1cc2c(cc1NC(=O)c1ccccc1Cl)n(C)c(=O)n2C	11	-8	-1	-22	3	-1	4	-14
O=C(Nc1cccc2c1CCCC2)c1cc(C2CCCCN2C(=O)OCCF)on1 (stereo not given)	x	-1	x	x	-8	0	x	x
CC(=O)N(C)c1ccc(NC(=O)c2ccc([N+](=O)[O-])cc2Cl)cc1	-12	3	69*	7	2	-6	3	-4
O=C(NCc1ccccc1)[C@@H]1CCCN1C(=O)[C@@H](NS(=O)(=O)c1ccc(F)cc1F)c1ccccc1	x	x	x	x	6	x	x	x
Cc1cc(C)cc(OCC(=O)Nc2ccc3c(c2)C(=O)c2ccccc2C3=O)c1	-2	-4	97*	16	3	-4	6	6

From PubChem BioAssay
